Results taken from ChEMBL document CHEMBL1128673, “Conformationally constrained phosphotyrosyl mimetics designed as monomeric Src homology 2 domain inhibitors” (J Med Chem, 1995).

Columns and labels:
[1] = In vitro binding to Phospholipase C-gamma SH2 domain
How it was run: (§1)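 Competition binding used GST fusion of the PLCγ C-terminal SH2 domain (0.5–1.0 μM, Bradford) with 35 fmol (67 nCi) [125I]Bolton–Hunter-labelled PDGF pY1021 phosphopeptide plus varying unlabelled pTyr analogue. Buffer was 20 mM Tris-HCl, 250 mM NaCl, 0.1% BSA, 10 mM DTT, pH 7.4. Glutathione-agarose capture ran overnight at 22 °C with mixing, then 12000g for 5 min; pellet 125I was gamma-counted.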

[2] = In vitro binding to p85-C SH2 domain
How it was run: as §1, with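 “GST” for “Competition binding used GST”, “p85 PI-3 kinase” for “PLCγ”, “IRS-1 pY628” for “PDGF pY1021”, “and” for “plus”, “analogue in” for “analogue. Buffer was”, “°C,” for “°C with mixing,”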

[3] = biological target: T1, Tyrosine-protein phosphatase non-receptor type 11 (Homo sapiens) (UniProt Q06124); test: In vitro binding to SH-PTP2-N (SHP-2) SH2 domain
T1 sequence (whole entry): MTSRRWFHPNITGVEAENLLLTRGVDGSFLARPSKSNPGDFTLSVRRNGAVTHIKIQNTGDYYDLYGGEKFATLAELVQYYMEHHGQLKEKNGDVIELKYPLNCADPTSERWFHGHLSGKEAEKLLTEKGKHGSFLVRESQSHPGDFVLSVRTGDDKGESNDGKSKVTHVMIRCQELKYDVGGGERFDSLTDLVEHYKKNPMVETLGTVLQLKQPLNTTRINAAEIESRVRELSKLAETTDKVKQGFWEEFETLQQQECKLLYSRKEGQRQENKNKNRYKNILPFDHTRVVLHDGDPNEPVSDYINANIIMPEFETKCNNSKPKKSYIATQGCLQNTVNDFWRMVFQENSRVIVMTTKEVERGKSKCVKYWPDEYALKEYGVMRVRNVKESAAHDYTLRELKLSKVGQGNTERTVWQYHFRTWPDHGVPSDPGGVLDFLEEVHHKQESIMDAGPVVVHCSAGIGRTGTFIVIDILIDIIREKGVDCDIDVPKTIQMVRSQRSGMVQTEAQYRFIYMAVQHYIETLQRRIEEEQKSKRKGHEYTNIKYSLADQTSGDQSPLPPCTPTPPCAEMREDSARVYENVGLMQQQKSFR
How it was run: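 SH-PTP2 N-terminal SH2 domain as a GST fusion (0.5–1.0 μM, Bradford) was mixed with 35 fmol (67 nCi) [125I]Bolton–Hunter IRS-1 pY1172 phosphopeptide and varying unlabelled pTyr analogue in 20 mM Tris-HCl, 250 mM NaCl, 0.1% BSA, 10 mM DTT, pH 7.4. Glutathione-agarose pull-down ran overnight at 22 °C, then 12000g for 5 min, with gamma counting of unwashed pellets.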

[4] = biological target: Proto-oncogene tyrosine-protein kinase Src (Homo sapiens) (UniProt P12931); test: In vitro binding to Src SH2 domain
[5] = biological target: Tyrosine-protein kinase Lck (Homo sapiens) (UniProt P06239); test: In vitro binding to p56 Lck SH2 domain
How it was run: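 Lck SH2 domain as a GST fusion (0.5–1.0 μM, Bradford) with 35 fmol (67 nCi) [125I]Bolton–Hunter hmT pY324 phosphopeptide and varying unlabelled pTyr analogue in 20 mM Tris-HCl, 250 mM NaCl, 0.1% BSA, 10 mM DTT, pH 7.4. Complexes were captured on glutathione-agarose overnight at 22 °C, pelleted at 12000g for 5 min, and unwashed pellets gamma-counted.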

[6] = biological target: Growth factor receptor-bound protein 2 (Homo sapiens) (UniProt P62993); test: In vitro binding to Growth factor receptor bound protein 2
How it was run: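 GST–Grb2 SH2 fusion (0.5–1.0 μM, Bradford-estimated) with 35 fmol (67 nCi) [125I]Bolton–Hunter-labelled Shc pY317 phosphopeptide and varying unlabelled pTyr analogue in 20 mM Tris-HCl, 250 mM NaCl, 0.1% BSA, 10 mM DTT, pH 7.4. Glutathione-agarose was added, then overnight at 22 °C with mixing. After centrifugation at 12000g for 5 min, unwashed pellet radioactivity was gamma-counted.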

Tyrosine-protein kinase Lck (Homo sapiens), sequence (P06239 2-509 limits assumed): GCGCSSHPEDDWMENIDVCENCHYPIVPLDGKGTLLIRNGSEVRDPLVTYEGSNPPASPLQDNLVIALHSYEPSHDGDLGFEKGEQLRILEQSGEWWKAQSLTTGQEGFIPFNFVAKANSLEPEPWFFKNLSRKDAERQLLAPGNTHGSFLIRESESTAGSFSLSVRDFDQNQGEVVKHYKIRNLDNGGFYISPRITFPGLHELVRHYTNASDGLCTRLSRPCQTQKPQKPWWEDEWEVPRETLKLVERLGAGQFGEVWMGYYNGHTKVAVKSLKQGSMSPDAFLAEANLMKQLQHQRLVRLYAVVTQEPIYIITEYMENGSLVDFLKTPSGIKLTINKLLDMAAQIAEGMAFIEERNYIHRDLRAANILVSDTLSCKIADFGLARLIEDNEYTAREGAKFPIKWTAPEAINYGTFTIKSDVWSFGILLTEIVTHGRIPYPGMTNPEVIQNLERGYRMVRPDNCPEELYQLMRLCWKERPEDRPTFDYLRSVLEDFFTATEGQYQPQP
Proto-oncogene tyrosine-protein kinase Src (Homo sapiens), sequence (P12931 2-536 limits assumed): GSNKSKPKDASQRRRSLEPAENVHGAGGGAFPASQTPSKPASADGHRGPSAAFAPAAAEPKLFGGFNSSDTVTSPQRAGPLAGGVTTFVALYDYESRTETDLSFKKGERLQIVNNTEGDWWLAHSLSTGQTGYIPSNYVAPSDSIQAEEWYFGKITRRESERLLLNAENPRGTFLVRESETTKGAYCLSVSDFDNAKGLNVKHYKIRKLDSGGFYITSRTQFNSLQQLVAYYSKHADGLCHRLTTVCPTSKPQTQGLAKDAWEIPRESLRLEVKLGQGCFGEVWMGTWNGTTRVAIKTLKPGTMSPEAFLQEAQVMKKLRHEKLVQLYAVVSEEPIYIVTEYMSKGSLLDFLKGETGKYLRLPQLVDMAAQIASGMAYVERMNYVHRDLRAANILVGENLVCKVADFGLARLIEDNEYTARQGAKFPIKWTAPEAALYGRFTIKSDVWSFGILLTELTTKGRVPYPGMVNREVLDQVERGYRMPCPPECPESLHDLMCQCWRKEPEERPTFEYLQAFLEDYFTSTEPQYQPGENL

| ID50 [1] [µM] | ID50 [2] [µM] | ID50 [3] [µM] | ID50 [4] [µM] | ID50 [5] [µM] | ID50 [6] [µM] | Structure (SMILES) |
| --- | --- | --- | --- | --- | --- | --- |
| 400 | 1500 | > 3000 | 1000 | > 3000 |  | CC(=O)N[C@@H](Cc1ccc(OP(=O)(O)O)cc1)C(N)=O |
| > 3000 | 1500 | > 3000 | > 3000 | > 3000 | > 3000 | CC(=O)N[C@H](C(N)=O)[C@@H]1CCc2cc(OP(=O)(O)O)ccc21 (racemic) |
| > 3000 | 1500 | > 3000 | > 3000 | 1500 | > 3000 | CC(=O)N[C@H](C(N)=O)[C@H]1CCc2cc(OP(=O)(O)O)ccc21 (racemic) |

The remaining lines, values behind:

| Structure (SMILES) | ID50 [1] [µM] | ID50 [2] [µM] | ID50 [3] [µM] | ID50 [4] [µM] | ID50 [5] [µM] | ID50 [6] [µM] |
| --- | --- | --- | --- | --- | --- | --- |
| N[C@@H](Cc1ccc(OP(=O)(O)O)cc1)C(=O)O | 2300 | 3500 | > 33000 | 3500 | 5000 | 6200 |
| CC(=O)N1CC2Cc3cc(O)ccc3C(C)(C2)C1 (racemic) | > 6000 | > 5000 | > 3000 | > 6000 | > 6000 |  |
| CC(=O)N1CC2Cc3cc(OP(=O)(O)O)ccc3C(C)(C2)C1 (racemic) | > 3000 | 1300 | > 3000 | 900 | > 3000 |  |
